These results are taken from PMC6176901 (ChemMedChem, 2018).

A value given as a limit tells only on which side of the number the result lay.

The target in data set [1] is LMan (human lysosomal α-mannosidase). Particulars: read-out: LMan IC50 (in LManII column); ref 9a; cited from earlier work.
Data set [2] has as its target GMII (human Golgi α-mannosidase II). The note with it: ref 9a, cited from earlier work.
The conditions of data set [3]: cited from earlier work.
Data set [4] relates to CEM-DNR (T-lymphoblastic leukemia, daunorubicin resistant). Description: Cytotoxic MTS assay, CEM-DNR. The format is cell-based. Particulars: Homo sapiens, 72 h, read-out: Cytotoxic activity IC50, CEM-DNR. The method in brief: (§1)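 Human lines grown in DMEM/RPMI 1640 with 10% fetal calf serum; CEM-DNR and K562-TAX sublines selected in rising daunorubicin or paclitaxel. Seeded at 25000–35000 cells/mL in 384-well plates; DMSO solutions added at time zero; 72 h at 37 °C, 5% CO2. MTS added for 1–4 h; OD at 490 nm. Survival versus control wells; IC50 from dose-response curves. Technical duplicates, ≥3 biological replicates.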

Data set [5] relates to U2OS (Human Bone Osteosarcoma Epithelial Cells). Description: Cytotoxic MTS assay, U2OS. The data set is classed as cell-based. Particulars: 72 h, read-out: Cytotoxic activity IC50, U2OS. A digest of the protocol:
as §1

Data set [6] concerns CCRF-CEM (T-lymphoblastic leukemia). Description: Cytotoxic MTS assay, CCRF-CEM. The format is cell-based. The note with it: Homo sapiens, 72 h, read-out: Cytotoxic activity IC50, CCRF-CEM. A digest of the protocol: as §1
The test system of data set [7] is K562 (acute myeloid leukemia). Kind of data set: Cytotoxic MTS assay, K562. The format is cell-based. The method in brief: as §1
Data set [8] relates to K562-TAX (acute myeloid leukemia, overexpressing the P-glycoprotein). Kind of data set: Cytotoxic MTS assay, K562-TAX. The note with it: 72 h, read-out: Cytotoxic activity IC50, K562-TAX. The data set is classed as cell-based. The method in brief: as §1
Data set [9] can be described thus: Cytotoxic MTS assay, MRC-5. The format is cell-based. The note with it: human, MRC-5 cells (non-malignant lung fibroblasts). A digest of the protocol:
as §1

The subject of data set [10] is cancer and non-malignant cell lines. Kind of data set: Cytotoxic MTS assay, statements over several cell lines. Particulars: read-out: cytotoxicity, range over sensitive lines. The format is cell-based. A digest of the protocol:
as §1

Data set [11] in a line: Cytotoxic MTS assay, BJ. The format is cell-based. The note with it: human, BJ cells (non-malignant fibroblasts). A digest of the protocol:
as §1

Data set [12] relates to A549 (human lung adenocarcinoma). Description: Cytotoxic MTS assay, A549. The note with it: A549, 72 h, read-out: Cytotoxic activity IC50, A549. The format is cell-based. The method in brief: as §1
Data set [13] deals with hERManI. The note with it: read-out: Ki for hERManI (in AspMan column); cited from earlier work.

Consider `OC[C@@H](O)[C@H]1NC[C@@H](O)[C@H]1O` [Compound 24, 1,4-dideoxy-1,4-imino-D-mannitol], for which the IC50 is 13 µM in [1] and 100 µM in data set [2] (read-out: GMII IC50 (in GMIIb column)). In [3], the “pKa ligand, Water pH=7, calculated by Sladek et al.” value is 6.6.

As for `OC[C@@H](O)[C@@H]1[C@H](O)[C@H](O)CN1Cc1ccccc1` [Compound 25], in data set [2], the “Selectivity index, LMan/GMII” value is 2.

Take `O[C@H]1[C@H]2[C@H](O)CCCN2C[C@H]1O` [Compound 1, (1S,2R,8R,8aR)-trihydroxy-indolizidine]: the IC50 was 132 ± 20 µM in data set [4]; greater than 200 µM in [5]; 113 ± 12 µM in [6]; greater than 200 µM in data set [7] (Homo sapiens, K562, 72 h, read-out: Cytotoxic activity IC50, K562); 137 ± 13 µM in data set [8]; 110 to 140 µM in data set [10]. In data set [12], the IC50 was greater than 200 µM. In addition, the “K562 inhibition, in words” value in data set [7] (non-resistant K562) is recorded as “did not inhibit”. Also, the IC50 at 72 h in [9] and in data set [11] was greater than 200 µM each time. For the same compound, the “pKa ligand, Water pH=7, calculated by Sladek et al.” value in data set [3] is 7.8. Besides, the Ki in data set [13] is greater than 10000 µM.
